The text below walks through data of ChEMBL document CHEMBL4371058, “Design, synthesis and characterization of novel N-heterocyclic-1-benzyl-1H-benzo[d]imidazole-2-amines as selective TRPC5 inhibitors leading to the identification of the selective compound, AC1903” (Bioorg Med Chem Lett, 2019).

What is called inhibition is the drop in the measured response relative to a control, in per cent. As a reminder, the IC50 is the point on the concentration scale where inhibition reaches its midpoint. The Cmax is the highest concentration seen after dosing. As a reminder, the Tmax is the time at which the peak concentration occurs. What is called AUC is the area under the concentration-time curve, a measure of exposure. Low readings indicate less exposure, high ones more exposure.

Series [1] concerns the target T1, Short transient receptor potential channel 5 (Mus musculus) (UniProt Q9QX29).
T1 sequence (whole entry): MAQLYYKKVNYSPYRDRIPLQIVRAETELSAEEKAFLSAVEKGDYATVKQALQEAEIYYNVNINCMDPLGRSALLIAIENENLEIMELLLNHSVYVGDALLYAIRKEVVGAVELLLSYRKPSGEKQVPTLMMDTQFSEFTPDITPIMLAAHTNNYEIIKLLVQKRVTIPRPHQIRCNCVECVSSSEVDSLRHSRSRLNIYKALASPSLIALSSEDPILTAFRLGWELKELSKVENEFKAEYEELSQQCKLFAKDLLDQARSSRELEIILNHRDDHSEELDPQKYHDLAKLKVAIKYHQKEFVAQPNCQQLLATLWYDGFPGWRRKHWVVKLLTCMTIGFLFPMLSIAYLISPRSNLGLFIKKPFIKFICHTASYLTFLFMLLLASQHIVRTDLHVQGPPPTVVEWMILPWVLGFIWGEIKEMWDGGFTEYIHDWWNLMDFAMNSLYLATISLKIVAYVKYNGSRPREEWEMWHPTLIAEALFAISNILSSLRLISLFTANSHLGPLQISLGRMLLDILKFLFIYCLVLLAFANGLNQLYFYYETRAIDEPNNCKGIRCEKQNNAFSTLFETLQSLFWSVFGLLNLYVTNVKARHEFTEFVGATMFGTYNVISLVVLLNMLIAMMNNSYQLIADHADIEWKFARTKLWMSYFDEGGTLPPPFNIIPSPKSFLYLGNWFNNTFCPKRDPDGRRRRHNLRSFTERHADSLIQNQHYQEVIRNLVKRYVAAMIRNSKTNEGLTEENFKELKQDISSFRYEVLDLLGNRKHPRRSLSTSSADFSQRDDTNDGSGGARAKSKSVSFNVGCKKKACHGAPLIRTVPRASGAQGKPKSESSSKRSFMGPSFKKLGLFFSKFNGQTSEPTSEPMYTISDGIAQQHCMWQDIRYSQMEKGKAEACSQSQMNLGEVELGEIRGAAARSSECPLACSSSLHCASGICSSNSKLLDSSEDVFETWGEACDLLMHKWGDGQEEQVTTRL
In words: Inhibition of mouse TRPC5 expressed in Flp-In-T-Rex-HEK293 cells assessed as reduction in […]-induced channel current at 3 uM by automated patch clamp method relative to control. It is filed as cell-based. The gist of the method:
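Automated patch clamp (Syncropatch), one concentration in one well, >10 cells. At least one session across two assay plates. DMSO vehicle and a reference inhibitor run as controls on every plate. Result expressed as % inhibition.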

Series [2] has as its target T2, Short transient receptor potential channel 5 (Mus musculus, UniProt Q9QX29).
T2 sequence (Q9QX29 whole entry): T1 sequence (whole entry)
In words: Inhibition of mouse TRPC5 expressed in Flp-In-T-Rex-HEK293 cells assessed as reduction in […]-induced channel current by automated patch clamp method. It is filed as cell-based. The gist of the method: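 Automated patch clamp (Syncropatch) with multiple concentrations in multiple wells. IC50 determined from these wells.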

The nature of series [3]: Cmax in rat at 25 mg/kg, ip. It is filed as ADME, organism-based. The arrangement: dose 25 mg/kg, route intraperitoneal. The following applies: in vivo. The method in brief:
(§1)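 Single intraperitoneal dose of 25 mg/kg in 5% DMSO, 10% Tween80, 85% PBS.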

Series [4] can be described thus: Tmax in rat at 25 mg/kg, ip. The note with it: in vivo. The class given is ADME, organism-based. The method in brief: as §1
Series [5] can be described thus: AUC in rat at 25 mg/kg, ip. The following applies: in vivo. The class given is ADME, organism-based. The method in brief:
as §1

Molecules are shown by their SMILES.

With `Clc1cccc(Cn2c(NCc3ccco3)nc3ccccc32)c1`, the inhibition in series [1] was determined as 70.2%. As to `Cc1cccc(Cn2c(NCc3ccco3)nc3ccccc32)c1`, the inhibition in series [1] was found to be 94.6%. The concentration for half-maximal inhibition (IC50) in series [2] is 4.8 µM.

On to `c1coc(CNc2nc3ccccc3n2CC2CCC2)c1`, for which the inhibition in series [1] worked out at 117%. Consider `Cc1nnc(CNc2nc3ccccc3n2Cc2ccccc2)s1`, for which the inhibition in series [1] stood at 30%. As to `Cc1cc2nc(NCc3ccco3)n(Cc3ccccc3)c2cc1C`, in series [1], the inhibition was found to be 123%. Further, in series [2], the half-inhibitory concentration (IC50) was found to be 12.3 µM.

Consider `Clc1cc2nc(NCc3ccco3)n(Cc3ccccc3)c2cc1Cl`, for which the inhibition in series [1] is 28.2%.

Consider `c1ccc(Cn2c(NCc3cc4ccccc4o3)nc3ccccc32)cc1`, for which the inhibition in series [1] turned out to be 18%. For the molecule `c1ccc(Cn2c(NCc3cccs3)nc3ccccc32)cc1`, in series [1], the inhibition amounted to 150%. For the same molecule, the IC50 in series [2] was 6.26 µM.

Take `COc1ccc(Cn2c(NCc3ccco3)nc3ccccc32)cc1F`: the inhibition in series [1] was 88.4%. Also, in series [2], the half-inhibitory concentration (IC50) was determined as 11.6 µM. As to `Fc1cccc(Cn2c(NCc3ccco3)nc3ccccc32)c1`, in series [1], the inhibition came out at 61.9%. Still for that read-out and setting: as for `Fc1ccc(Cn2c(NCc3ccco3)nc3ccccc32)c(Cl)c1`, the figure is 23.6%; as for `c1coc(CNc2nc3ccccc3n2CC2CCCCC2)c1`, 61.6%; as for `c1ccc(Cn2c(NCc3ccon3)nc3ccccc32)cc1`, 47%. On the same count and under the same terms, as for `Fc1ccccc1Cn1c(NCc2ccco2)nc2ccccc21`, the figure is 54.4%. Turning to `Fc1ccc(Cn2c(NCc3ccco3)nc3ccccc32)c(F)c1`, the inhibition in series [1] is 87%. Moreover, the IC50 in series [2] amounted to 8.42 µM.

Regarding `Fc1ccc(Cn2c(NCc3ccco3)nc3cccnc32)cc1`, in series [1], the inhibition came to 21.7%.

Turning to `c1ccc(Cn2c(NCc3ccco3)nc3ccccc32)cc1`, the inhibition in series [1] turned out to be 100%. Besides, in series [2], the concentration for half-maximal inhibition (IC50) was 4.06 µM. Further, the Cmax in series [3] is 687 ng/mL. In addition, the Tmax in series [4] turned out to be 6.6 min. For the same molecule, the AUC in series [5] was found to be 1130 ng·h/mL. `c1ccc(Cn2c(NCc3ncco3)nc3ccccc32)cc1`: the inhibition in series [1] worked out at 19.1%.

On to `c1ccc(Cn2c(NCc3cccnc3)nc3ccccc32)cc1`, for which the inhibition in series [1] was found to be 12%. For `CCCn1c(NCc2ccco2)nc2ccccc21`, the inhibition in series [1] turned out to be 81.2%. Besides, the half-inhibitory concentration (IC50) in series [2] was found to be 15.5 µM. For the molecule `CN(Cc1ccco1)c1nc2ccccc2n1Cc1ccccc1`, in series [1], the inhibition stood at 41.7%.

For the molecule `c1ccc(CNc2nc3ccccc3n2Cc2ccccc2)cc1`, in series [1], the inhibition worked out at 32.8%. Same read-out and setting: as for `Clc1ccccc1Cn1c(NCc2ccco2)nc2ccccc21`, the figure is 2.6%. Same read-out and setting: as for `c1ccc(Cn2c(NCc3ccccn3)nc3ccccc32)cc1`, the figure is -1.8%. For `CC(Nc1nc2ccccc2n1Cc1ccccc1)c1ccco1` (configuration not stated), the inhibition in series [1] is 91.4%. Besides, the concentration for half-maximal inhibition (IC50) in series [2] came to 4.44 µM. As to `c1coc(CNc2nc3ccccc3n2CCN2CCOCC2)c1`, the inhibition in series [1] is 34.4%. On to `Fc1ccc(Cn2c(NCc3ccco3)nc3ccccc32)cc1`, for which the IC50 in series [2] is 1.82 µM. Regarding `Clc1ccc(Cn2c(NCc3ccco3)nc3ccccc32)cc1`, in series [1], the inhibition worked out at 70.9%. Still for that read-out and setting: as for `c1coc(CNc2nc3ccccc3n2CC2CCCO2)c1` (configuration not stated), the figure is 65.2%; as for `Brc1ccc(OCCn2c(NCc3ccco3)nc3ccccc32)cc1`, 91.1%; as for `c1ccc(Cn2c(NCc3ccco3)nc3cccnc32)cc1`, 31.2%. On the same count and under the same terms, the value for `c1ccc(Cn2c(NCc3cnco3)nc3ccccc32)cc1` was 33.3%. On the same count and under the same terms, as for `c1ccc(Cn2c(Nc3ccccc3)nc3ccccc32)cc1`, the figure is 18.9%; as for `Cc1ncc(CNc2nc3ccccc3n2Cc2ccccc2)s1`, 35.7%; as for `CC(Nc1nc2ccccc2n1Cc1ccccc1)c1nccs1` (configuration not stated), 45%. As to `Cc1nc2ccccc2n1Cc1ccccc1`, the inhibition in series [1] was 19%. In the case of `Fc1cc(Cl)ccc1Cn1c(NCc2ccco2)nc2ccccc21`, in series [1], the inhibition is 128%. For the same molecule, in series [2], the 50% inhibitory concentration (IC50) is 18.1 µM. Take `c1ccc(Cn2c(NCc3nccs3)nc3ccccc32)cc1`: the inhibition in series [1] turned out to be 42.5%.

Consider `Cc1nc(CNc2nc3ccccc3n2Cc2ccccc2)no1`, for which, in series [1], the inhibition was found to be 19.8%. In the case of `Cc1ccoc1CNc1nc2ccccc2n1Cc1ccccc1`, the inhibition in series [1] came out at 82.3%. In addition, in series [2], the IC50 was found to be 6.93 µM. For the molecule `O=C(Nc1nc2ccccc2n1Cc1ccccc1)c1ccco1`, in series [1], the inhibition was found to be 38.5%.

As to `c1ccc(Cn2c(NCc3ccncc3)nc3ccccc32)cc1`, the inhibition in series [1] was found to be 17.4%.

For the molecule `c1ccc(Cn2c(Nc3cccnc3)nc3ccccc32)cc1`, in series [1], the inhibition stood at 19.9%. Regarding `N#Cc1ccc(Cn2c(NCc3ccco3)nc3ccccc32)cc1`, the inhibition in series [1] came out at 50.5%.
